≈ marks a conversion by molar mass, not a printed value.
Key:
[1] = Therapeutic index, ratio of HC50 for human erythrocytes to MIC for Staphylococcus aureus ATCC 29213; assay type: toxicity; settings: read-out: TI
Staphylococcus aureus = assay: Antibacterial activity against Staphylococcus aureus ATCC 29213 assessed as inhibition of visible growth after 24 hrs by broth microdilution method; assay type: functional
How it was run: (§1)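 Compounds dissolved in sterile water at the highest achievable concentration, then serially diluted in Mueller-Hinton II broth per CLSI broth microdilution. Strains grown 6 h in BHI, diluted in MHII to 1 × 10^6 cfu/mL final. Aerobic incubation 37 °C, 24 h; tetracycline internal control; bacteria-only growth controls. MIC = lowest concentration with no visible growth; triplicate.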

Escherichia coli = assay: Antibacterial activity against Escherichia coli ATCC 25922 assessed as inhibition of visible growth after 24 hrs by broth microdilution method; assay type: functional; how it was run: as §1
[2] = Retention time of the compound by RP-HPLC analysis; assay type: physicochemical
How it was run: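 RP-HPLC on C18 column (5 µm, 200 × 4.6 mm), 0.5 mL/min; hydrochlorides at 0.5–1 mg/mL in water:2-propanol 70:30, gradient to 10:90 over 40 min, then 20 min at 10:90. Adjusted retention time = instrumental retention time minus hold-up time.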

Pseudomonas aeruginosa = assay: Antibacterial activity against Pseudomonas aeruginosa ATCC 27853 assessed as inhibition of visible growth after 24 hrs by broth microdilution method; assay type: functional; how it was run: as §1
Enterococcus faecium = assay: Antibacterial activity against Enterococcus faecium 135562 (35C) assessed as inhibition of visible growth after 24 hrs by broth microdilution method; assay type: functional; how it was run: as §1
Enterococcus faecalis = assay: Antibacterial activity against Enterococcus faecalis ATCC 29212 assessed as inhibition of visible growth after 24 hrs by broth microdilution method; assay type: functional; how it was run: as §1
[3] = Therapeutic index, ratio of HC50 for human erythrocytes to MIC for Escherichia coli ATCC 25922; assay type: toxicity; settings: read-out: TI
[4] = Hemolytic activity against human erythrocytes measured after 1 hr by microplate reader based spectrophotometric analysis; assay type: ADME, cell-based, Erythrocyte
How it was run: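 Heparinized fresh human blood washed three times in PBS pH 7.4 (1000 g, 10 min), resuspended ~20 vol %. Equal volume with 1:2 serial dilutions of compound in PBS, 1 h at 37 °C; PBS and 0.2 vol % Triton X-100 controls. Supernatant diluted 1:60, A350 read. HC50 from three- or four-parameter Hill fit; mean of three replicates.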

Structure (SMILES)	selectivity ratio [1]	MIC (Staphylococcus aureus) [mg/L]	MIC (Escherichia coli) [mg/L]	Retention_time [2] [min]	MIC (Pseudomonas aeruginosa) [mg/L]	MIC (Enterococcus faecium) [mg/L]	MIC (Enterococcus faecalis) [mg/L]	selectivity ratio [3]	HC50 at 1 h [4] [µg/mL]
CCCCCCCCCCCCCCCCCC(=O)NN(CC(=O)NCCCCCCCC)C(=O)CN.Cl	1.6	128	512	32.2	512	64	512	0.4	200
CCCCCCCCCCCCCCCCCCNC(=O)CN(NC(C)=O)C(=O)CN.Cl	0.9	256	512	28	512	32	32	0.5	228
CCCCCCCCCCCCCCCCCCNC(=O)CN(NC(=O)CCCCCCCCCCC)C(=O)CN.Cl	1.4	256	> 512	35.9	512	512	512	< 0.7	364
CCCCCCCCCCCCCCCCCCNC(=O)CN(NC(=O)CCCCCCC)C(=O)CN.Cl	< 1	> 256	> 256	33.1	> 256	> 256	> 256	< 1	267
CCCCCCCCCCCC(=O)NN(CC(=O)NCCC)C(=O)CN.Cl	2.6	64	64	16.6	64	64	64	2.6	167
CCCCCCCCCCCCNC(=O)CN(NC(=O)OCc1ccccc1)C(=O)CN.Cl	11	8	32	21.2	128	8	16	2.7	86
CCCCCCCCNC(=O)CN(C(=O)CN)N(C)C(=O)OCc1ccccc1	–	128 (≈ 315 µM)	128 (≈ 315 µM)	13.8	256 (≈ 630 µM)	128 (≈ 315 µM)	128 (≈ 315 µM)	–	–
CCCCCCCCCCCCNC(=O)CN(NC(=O)CCCCCCCCCCC)C(=O)CN.Cl	< 3.4	> 128	> 128	29.1	> 128	128	128	< 3.4	438
CCCCCCCCNC(=O)CN(NC(C)=O)C(=O)CN.Cl	1.7	128	256	9.3	256	128	256	0.9	223
CCCCCCCCCCCCNC(=O)CN(C(=O)CN)N(C)C(=O)C(C)(C)C	–	16 (≈ 38.8 µM)	64 (≈ 155 µM)	18.9	512 (≈ 1240 µM)	16 (≈ 38.8 µM)	16 (≈ 38.8 µM)	–	–
CCCCCCCCCCCCCCCCCC(=O)NN(CC(=O)NCCC)C(=O)CN.Cl	3.7	64	512	26.5	512	16	32	0.5	234
CCCCCCCCCCCCNC(=O)CN(NC(=O)CCCCCCC)C(=O)CN.Cl	5.7	64	256	24	512	16	32	1.4	367
CCCCCCCCNC(=O)CN(NC(=O)OCc1ccccc1)C(=O)CN.Cl	3	64	64	14.3	128	64	128	3	189
CCCCCCCCNC(=O)CN(NC(=O)C(C)(C)C)C(=O)CN.Cl	1.5	512	256	11.7	512	256	256	3	775
CCCCCCCCNC(=O)CN(C(=O)CN)N(C)C(C)=O	–	2050 (≈ 6510 µM)	2050 (≈ 6510 µM)	9.1	2050 (≈ 6510 µM)	1020 (≈ 3260 µM)	1020 (≈ 3260 µM)	–	–
CCCNC(=O)CN(NC(C)=O)C(=O)CN.O=C(O)C(F)(F)F	2.6	1020	2050	0.3	2050	2050	2050	1.3	2700
CCCCCCCCCCCCCCCCCC(=O)NN(CC(=O)NCCCCCCCCCCCC)C(=O)CN.Cl	0.5	256	512	35.8	512	256	512	0.2	124
CCCCCCCCCCCCNC(=O)CN(C(=O)CN)N(C)C(C)=O	–	64 (≈ 173 µM)	128 (≈ 345 µM)	17.1	256 (≈ 691 µM)	32 (≈ 86.4 µM)	32 (≈ 86.4 µM)	–	–
CCCCCCCCCCCCCCCCCCNC(=O)CN(NC(=O)OCc1ccccc1)C(=O)CN.Cl	0.5	512	512	30.9	512	256	512	0.5	243
CCCCCCCCCCCC(=O)NN(CC(=O)NCCCCCCCC)C(=O)CN.Cl	7.6	64	128	23.5	128	8	16	3.8	486
CCCCCCCCCCCCNC(=O)CN(C(=O)CN)N(C)C(=O)OCc1ccccc1	–	8 (≈ 17.3 µM)	64 (≈ 138 µM)	20.7	512 (≈ 1110 µM)	8 (≈ 17.3 µM)	8 (≈ 17.3 µM)	–	–
CCCCCCCCNC(=O)CN(C(=O)CN)N(C)C(=O)C(C)(C)C	–	512 (≈ 1440 µM)	256 (≈ 718 µM)	11.7	512 (≈ 1440 µM)	512 (≈ 1440 µM)	512 (≈ 1440 µM)	–	–
CCCCCCCCCCCCCCCCCCNC(=O)CN(NC(=O)CCCCCCCCCCCCCCCCC)C(=O)CN.Cl	–	–	–	41.8	–	–	–	–	–
